ROMK primary = ROMK potassium channel modulators, primary screen, cell-based, thallium flux, MLSMR library; actives 2% (n = 130,000); Tet-inducible ROMK, thallium flux fluorescence; actives lie on both sides; ATP-sensitive inward rectifier potassium channel 1 (Homo sapiens), P48048; B-score at 10 µM; AID 1918, 2009;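 active = signal ratio slope over the read window, or its plate-corrected B-score, at least 3 SD from the plate mean, either direction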;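 also: B-score of the F/F0 ratio slope over 7 to 12 s after thallium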
Autophagy HCS = autophagy modulators in MEF cells, primary screen, imaging, high-content, MEF GFP-LC3 | AID 463193, 2010 | calls only at 10 µM (by protocol) | MEF GFP-LC3 puncta imaging; test concentration mostly 10 µM | actives 0.98% (n = 190,000);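 active = percentage of spot-positive cells more than 3 SD above its plate mean, without a fluorescence outlier flag or 80% toxicity; inconclusive = no clear call, values can overlap the other calls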;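 also: spot-positive cell cutoff set from DMSO-treated cells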
ABCG2 block = ABCG2 efflux pump inhibitors, primary screen, multiplex with ABCB1, IgMXP3 cells, flow cytometry | actives 0.1% (n = 190,000) | inhibition, % at 6.6 µM | JC-1 efflux | AID 1325, 2008;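 active = inhibition above 80%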;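 also: 0% = DMSO and 100% = nicardipine control wells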
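Test system: IgMXP3 (ABCG2) plus far-red-tagged CCRF-Adr (ABCB1) cells / Amount: 3 million cells/mL in well / Reagent: JC-1 transporter substrate / Timing: 10 min compound exposure, 25 °C / Signal: flow cytometry, 530 nm JC-1 signal / Read-out: percent efflux inhibition, scaled nicardipine 100% to DMSO 0% / Benchmarks: nicardipine as high control, DMSO as low control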
sdo1 growth = growth rescue of sdo1-depleted yeast, primary screen, S. cerevisiae, bone marrow failure model; S. cerevisiae sdo1-depleted JHY4D growth rescue, OD600 30 h; stronger effect = higher value; pdr5 snq2 efflux-pump mutant strain; z-score at 10 µM; actives 0.21% (n = 140,000); AID 817, 2007;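 active = z-score above 3 at both the 24 hr and the 30 hr optical density reads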;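 also: z-score against mean and SD of all compound wells on the same plate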
ABCB1 block = ABCB1 efflux pump inhibitors, primary screen, cell-based, multiplex, flow cytometry, ABCG2 counter-screen | CCRF-Adr cells, JC-1 efflux | ATP-dependent translocase ABCB1 (Homo sapiens), P08183 | actives 0.067% (n = 190,000) | inhibition, % at 6.6 µM | AID 1326, 2008; in the data active = inhibition above about 40%;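 also: 0% = vehicle and 100% = reference inhibitor; higher value means more JC-1 retained so stronger ABCB1 efflux block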
Target sequence (P08183 whole entry, looked up): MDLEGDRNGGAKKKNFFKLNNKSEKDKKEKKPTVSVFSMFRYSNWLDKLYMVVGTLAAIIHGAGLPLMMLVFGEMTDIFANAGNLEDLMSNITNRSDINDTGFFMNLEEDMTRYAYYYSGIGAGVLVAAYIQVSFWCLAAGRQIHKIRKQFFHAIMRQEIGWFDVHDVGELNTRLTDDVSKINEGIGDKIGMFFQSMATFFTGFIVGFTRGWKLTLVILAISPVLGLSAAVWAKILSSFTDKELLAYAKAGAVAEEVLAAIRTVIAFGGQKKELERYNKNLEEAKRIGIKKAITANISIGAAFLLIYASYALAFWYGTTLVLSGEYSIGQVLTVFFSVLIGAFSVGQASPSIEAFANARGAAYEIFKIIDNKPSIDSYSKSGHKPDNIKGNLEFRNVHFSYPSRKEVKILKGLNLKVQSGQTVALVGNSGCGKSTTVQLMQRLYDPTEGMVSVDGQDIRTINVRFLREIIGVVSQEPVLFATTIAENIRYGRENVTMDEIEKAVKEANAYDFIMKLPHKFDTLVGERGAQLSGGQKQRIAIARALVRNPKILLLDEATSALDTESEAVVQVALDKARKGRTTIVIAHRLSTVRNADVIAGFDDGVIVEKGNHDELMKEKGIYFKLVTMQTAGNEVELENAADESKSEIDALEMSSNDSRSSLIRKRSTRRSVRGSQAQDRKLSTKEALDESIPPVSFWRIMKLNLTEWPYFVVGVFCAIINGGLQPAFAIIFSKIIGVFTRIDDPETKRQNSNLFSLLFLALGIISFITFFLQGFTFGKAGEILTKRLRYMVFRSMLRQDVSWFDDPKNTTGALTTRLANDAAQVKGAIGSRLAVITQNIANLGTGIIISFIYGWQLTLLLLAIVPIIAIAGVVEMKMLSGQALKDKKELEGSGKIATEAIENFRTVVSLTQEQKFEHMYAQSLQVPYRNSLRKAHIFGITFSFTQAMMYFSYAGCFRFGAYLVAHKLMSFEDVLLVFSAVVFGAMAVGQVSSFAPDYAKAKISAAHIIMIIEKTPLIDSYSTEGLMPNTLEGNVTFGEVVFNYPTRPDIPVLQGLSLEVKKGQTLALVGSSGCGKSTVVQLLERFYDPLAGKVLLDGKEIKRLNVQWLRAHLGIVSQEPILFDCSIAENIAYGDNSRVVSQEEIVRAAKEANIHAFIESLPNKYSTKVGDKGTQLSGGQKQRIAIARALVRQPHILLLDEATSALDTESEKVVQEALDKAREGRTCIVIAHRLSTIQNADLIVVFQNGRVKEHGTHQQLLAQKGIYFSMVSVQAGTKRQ
Ins promoter up = insulin promoter activators in MIN6 cells, imaging, high-content screening, mouse beta cells | actives 0.3% (n = 190,000) | MIN6 insulin promoter-GFP reporter; stronger effect = higher value | z-score at 5 µM;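 active = z-score above 3 at 5 µM with at least 500 cells counted in the well; inconclusive = wells under 500 cells, flagged as cytotoxic or low count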
ROMK hit retest = ROMK channel modulator hit retest, confirmation, cell-based, thallium flux, duplicate, resupplied hits; shares compounds with ROMK primary; fluorescence ratio; stronger effect = lower value; normalized thallium flux (F/F0 slope) at 10 µM; actives 54% (n = 3,000); AID 1917, 2009;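 active = Flux at 10 µM at least 3 SD below or above vehicle control mean in one or both replicates; inconclusive = no clear call, values can overlap the other calls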
* = called active by the depositor; i = inactive; ? = inconclusive; . = not tested or not shown; + = active, no number; [ ] = another dose, or the depositor's remark. Most compounds without a hit are left out; they make up all but 2.3% or so of the library.

SMILES	ROMK primary	Autophagy HCS	ABCG2 block	sdo1 growth	ABCB1 block	Ins promoter up	ROMK hit retest
COc1ccc(C(=O)N2CCOC2CNC(=O)C(=O)NCc2ccc3c(c2)OCO3)cc1 (stereo not drawn)	0.036	i	13	.	0	-0.1	.
OCCCCNCc1ccc(OCc2ccc(Cl)cc2Cl)cc1	.	i	0	-2.6	0	-0.13	0.053*
CCC(C)(C(=O)NC1CCCCC1)N(CC1CCCO1)C(=O)Cc1cccs1 (stereo not drawn)	-7.8*	i	0	.	1	0.99	0.075
CN(Cc1cn(-c2ccccc2)nc1-c1cc2ccccc2o1)C(=O)CCC(=O)O	0.05	i	0	.	-1	-0.78	.
COc1ccc(C(=O)Nc2ccc([N+](=O)[O-])cn2)c(OC)c1	0.37	i	37	-0.39	1	-0.33	.
O=[N+]([O-])c1cc2c(cc1/C=N/NS(=O)(=O)c1ccc(Br)cc1)OCO2	-0.023	i	4	.	5	0.21	.
O=C(O)CNc1ccc(S(=O)(=O)C(F)(F)F)cc1[N+](=O)[O-]	.	.	.	.	.	-0.01	.
CS(=O)(=O)N1CCC(C(=O)Nc2ccc(Cl)c(Cl)c2)CC1	-1.2	i	1	.	0	0.24	.
Cc1ccc(N2CCN(C(=O)CN3C(=O)c4ccccc4C3=O)CC2)cc1	1.9*	i	5	-0.1	2	-0.32	0.074
CC(=O)c1ccc(N/N=C(/C(N)=O)C2=NC(C)(C)Cc3ccccc32)cc1	-5.4*	i	4	-1.6	1	.	0.049*
CC1S/C(=N/N=C/c2ccco2)N(Cc2ccccc2)C1=O (stereo not drawn)	.	.	.	.	.	0	.
Cc1ccc(C(NC(=O)C(C)C)c2cc([N+](=O)[O-])c3cccnc3c2O)cc1 (stereo not drawn)	3.3*	i	-5	-0.75	1	.	0.081
O=C(O)/C=C/C(=O)c1ccc2c(c1)NC(=O)CO2	-1.3	i	4	.	0	-0.51	.
CC(NCC(O)COC1CCC(C(C)(C)C)CC1)c1ccccc1 (stereo not drawn)	-2.3*	+	1	.	1	-0.94	0.058*
CC(=O)Nc1cccc(Oc2ncnc3scc(-c4ccccc4)c23)c1	.	i	2	-0.77	1	-0.02	0.061*
COC(=O)c1c(NC(=O)/C=C/C(=O)O)sc(Cc2ccccc2)c1C	-0.4	i	1	0.07	0	-0.2	.
COc1ccc(CN2C(=O)/C(=C/c3ccc(-c4ccc(Cl)c(C(=O)O)c4)o3)SC2=S)cc1	-0.31	i	13	.	14	.	.
CC1CCC(C(C)C)C(OC(=O)C[n+]2cc(-c3ccc(Cl)cc3)n3c2CCC3)C1 (stereo not drawn)	-6.6*	.	.	.	.	0.22	0.047*
COCCN(C(=S)Nc1ccc(Cl)cc1OC)C1CCN(C(C)=O)CC1	.	.	.	.	.	0.69	.
COc1ccc(CCNC(=S)NC2CCN(Cc3ccccc3)CC2)cc1	-0.025	i	0	.	-1	-0.61	.
Cc1sc2ncn3c(C)nnc3c2c1C	.	i	24	1.4	0	1.3	0.081
CC1(C)Cc2c(c(-c3ccco3)[nH]c(=O)c2C#N)CS1	-3.7*	i	1	-0.67	0	0.24	0.078
Cc1cc(C)c(C#N)c(N2CCN(Cc3ccc4c(c3)OCO4)CC2)n1	-0.89	i	2	0.38	0	-0.36	.
Cc1cccc(N/C(N)=N/c2nc(C)cc(C)n2)c1	.	i	3	-0.08	1	.	.
CC1(C)Cc2nc(NC3CCCCC3)c(C#N)cc2CO1	-2.5*	i	4	.	0	0.96	0.072
SMILES	ROMK primary	Autophagy HCS	ABCG2 block	sdo1 growth	ABCB1 block	Ins promoter up	ROMK hit retest
Cc1nc(SCC(=O)O)c(C#N)c(C)c1CC(=O)c1ccccc1	-0.071	i	0	.	0	1.7	.
CCOC(=O)Nc1nc(-c2ccccc2)c(C(=O)c2ccccc2)s1	3.6*	+	2	-1.9	0	-0.18	0.082
CC(=O)/C=C1/C(=O)Nc2ccccc21	-3.8*	i	13	.	0	0	0.034*
CCc1ccc(NC(=O)c2cc(C)on2)cc1	.	i	5	0.02	0	1.1	.
O=C(CN1CCN(C(c2ccccc2)c2ccccc2)CC1)N1CCN(c2ccccc2)CC1	-3.7*	.	.	.	.	0.46	0.063*
CCc1nnc(NC(=O)C2CCC(CNc3c(N4CCCCC4)c(=O)c3=O)CC2)s1 (stereo not drawn)	-12*	.	.	.	.	0.33	0.086
CCc1ccc(OCC(=O)c2c(O)c3ccccc3oc2=O)cc1	0.65	i	1	.	0	0.06	.
Cc1ccc(OCc2nc(-c3cccs3)no2)c([N+](=O)[O-])c1	-1.4	i	18	.	1	-0.48	.
NC(=O)CC(NC(=O)Cc1ccc(Br)cc1)c1ccc(NCCc2ccccc2F)c([N+](=O)[O-])c1 (stereo not drawn)	.	.	.	.	.	0.14	.
Cc1ccc(NC(=O)c2ccc(NCC3CCCO3)c([N+](=O)[O-])c2)cc1Cl (stereo not drawn)	-2.3	i	2	2.2[13.5 µM]	0	.	.
COc1ccc(N2C(=O)C3CCCN3C2c2ccccc2F)cc1 (stereo not drawn)	.	i	-2	0.65	-1	-0.11	.
CCOc1cc(CNCCCN2CCOCC2)cc(Br)c1OCc1ccccc1Cl	-1.6*	i	1	.	0	-2.9	?
COc1ccc(/C=N/NC(=O)c2cccnc2)cc1COc1ccc(NC(C)=O)cc1	3.9*	.	.	.	.	-0.39	?
CC(C)C(c1nnnn1Cc1ccc(F)cc1)N1CCN(C2CCCCC2)CC1 (stereo not drawn)	-5*	i	1	0.7	0	1.4	0.061*
CCCNC(=O)CC(NS(=O)(=O)c1ccc(OC)cc1)c1ccco1 (stereo not drawn)	0.067	i	1	.	0	-0.03	.
O=C(/C=C/c1ccco1)Nc1ccccn1	1.8*	i	3	0.59	0	1.5	0.085
CCc1oc2ccccc2c1C(=O)c1cc(Br)c(O)c(Br)c1	4.6*	i	0	-1.7	0	.	0.15*
CCN1C(=O)/C(=C\N2CCN(C(=O)c3ccco3)CC2)SC1=S	.	.	.	.	.	-0.07	.
S=c1[nH]cnc2scc(-c3ccc(Cl)cc3)c12	.	.	.	.	.	-1.1	.
Cc1ccc(C)c(N2CCN(C(=O)CCNC(=O)Cn3ccc4ccccc4c3=O)CC2)c1	-0.0011	i	9	-0.21	2	1.6	.
COc1cc(C(=O)Nc2ccc3c(c2)N(C(=O)CN2CCN(C)CC2)c2ccccc2CC3)cc(OC)c1OC	.	.	.	.	.	-0.1	.
